Data as given in ChEMBL document CHEMBL3297708, “Lead optimization of a novel series of imidazo[1,2-a]pyridine amides leading to a clinical candidate (Q203) as a multi- and extensively-drug-resistant anti-tuberculosis agent” (J Med Chem, 2014).
Values after ≈ are worked out from the molar mass of the structure shown.

What was measured:
[1] = tested on: Mycobacterium tuberculosis; experiment: Antimycobacterial activity against Mycobacterium tuberculosis H37Rv in liquid broth culture medium; assay type: functional
In short: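 M. tuberculosis H37Rv replicating in liquid broth culture medium; MIC80 determined, i.e. concentration inhibiting 80% of growth.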

[2] = tested on: Mycobacterium tuberculosis; experiment: Antimycobacterial activity against Mycobacterium tuberculosis H37Rv in macrophages; assay type: functional
In short: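 M. tuberculosis H37Rv replicating inside macrophages; intracellular MIC80 determined, i.e. concentration inhibiting 80% of growth.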

[3] = tested on: Mycobacterium tuberculosis; experiment: Antimycobacterial activity against Mycobacterium tuberculosis H37Rv infected in BALB/c mouse assessed as lung bacterial load at 15 mg/kg administered 3 weeks after infection via oral gavage for 28 days, five times per week measured per lung (reference value: 7.24 +/- 0.17 log10 CFU); assay type: functional
In short: (§1)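 BALB/c mice infected intranasally with 2 x10^2 to 2 x 10^3 CFU M. tuberculosis H37Rv; oral gavage treatment started 3 weeks post-infection, given five times per week for 28 days; lung bacterial burden enumerated as log10 CFU per lung; values reported ± spread; untreated infected mice as baseline.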

[4] = tested on: Mycobacterium tuberculosis; experiment: Antimycobacterial activity against Mycobacterium tuberculosis H37Rv infected in BALB/c mouse assessed as lung bacterial load administered 3 weeks after infection via oral gavage for 28 days, five times per week measured per lung; assay type: functional, organism-based; in short: as §1
[5] = Half life in human liver microsomes; assay type: ADME
In short: (§2)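 Metabolic stability measured by incubation in human or mouse liver microsomal preparations; half-life reported.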

[6] = Half life in mouse liver microsomes; assay type: ADME; in short: as §2
Cytochrome P450 3A4 = Cytochrome P450 3A4 (Homo sapiens, UniProt P08684); experiment: Inhibition of recombinant CYP3A4 (unknown origin) by LC/MS/MS analysis; assay type: ADME
In short: (§3)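 Recombinant CYP enzymes (5 pmol/mL) with substrate, in 100 mM potassium phosphate pH 7.4, 3.3 mM MgCl2, with or without 1 mM NADPH; incubated 10 min (CYP1A2, CYP2C9), 20 min (CYP2C19, CYP2D6), or 3 min (CYP3A4); stopped with cold stop solution containing tolbutamide internal standard; metabolite measured by LC-MS/MS.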

Cytochrome P450 2D6 = Cytochrome P450 2D6 (Homo sapiens, UniProt P10635); experiment: Inhibition of recombinant CYP2D6 (unknown origin) by LC/MS/MS analysis; assay type: ADME; in short: as §3
Cytochrome P450 1A2 = target: T1, Cytochrome P450 1A2 (Homo sapiens, UniProt P05177); experiment: Inhibition of recombinant CYP1A2 (unknown origin) by LC/MS/MS analysis; assay type: ADME; in short: as §3
T1 sequence (P05177 whole entry): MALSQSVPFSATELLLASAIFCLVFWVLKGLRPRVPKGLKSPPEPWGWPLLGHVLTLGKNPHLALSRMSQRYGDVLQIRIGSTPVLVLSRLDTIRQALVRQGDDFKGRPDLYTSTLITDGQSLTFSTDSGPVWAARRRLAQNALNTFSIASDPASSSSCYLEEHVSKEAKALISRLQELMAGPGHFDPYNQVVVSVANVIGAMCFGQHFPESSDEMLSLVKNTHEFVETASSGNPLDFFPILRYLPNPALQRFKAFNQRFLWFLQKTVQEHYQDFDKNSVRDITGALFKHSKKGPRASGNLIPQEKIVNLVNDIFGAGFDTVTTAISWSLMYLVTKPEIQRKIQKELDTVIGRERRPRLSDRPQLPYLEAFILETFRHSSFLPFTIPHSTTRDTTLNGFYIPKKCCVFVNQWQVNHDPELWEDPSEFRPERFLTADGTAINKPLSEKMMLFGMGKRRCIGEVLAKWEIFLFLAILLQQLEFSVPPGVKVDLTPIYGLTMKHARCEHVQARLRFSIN

Cytochrome P450 2C9 = Cytochrome P450 2C9 (Homo sapiens, UniProt P11712); experiment: Inhibition of recombinant CYP2C9 (unknown origin) by LC/MS/MS analysis; assay type: ADME; in short: as §3
Cytochrome P450 2C19 = Cytochrome P450 2C19 (Homo sapiens, UniProt P33261); experiment: Inhibition of recombinant CYP2C19 (unknown origin) by LC/MS/MS analysis; assay type: ADME; in short: as §3
[7] = Elimination half life in mouse at 2 mg/kg, iv; assay type: ADME, organism-based; parameters: dose 2 mg/kg, route intravenous; conditions: in vivo, read-out: beta t1/2 (converted)
In short: (§4)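 Mice dosed at 2 mg/kg i.v. and 10 mg/kg p.o.; plasma sampled and PK parameters (half-life, clearance, volume of distribution, Cmax, Tmax, AUC, oral bioavailability) derived from the plasma concentration–time profiles.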

[8] = Clearence in mouse at 2 mg/kg, iv; assay type: ADME, organism-based; parameters: dose 2 mg/kg, route intravenous; conditions: in vivo; in short: as §4
[9] = Volume of distribution at steady state in mouse at 2 mg/kg, iv; assay type: ADME, organism-based; parameters: dose 2 mg/kg, route intravenous; conditions: in vivo, read-out: Vdss; in short: as §4
[10] = Cmax in mouse at 10 mg/kg, po; assay type: ADME, organism-based; parameters: dose 10 mg/kg, route oral; conditions: in vivo; in short: as §4
[11] = Tmax in mouse at 10 mg/kg, po; assay type: ADME, organism-based; parameters: dose 10 mg/kg, route oral; conditions: in vivo; in short: as §4
[12] = AUC (0 to infinity) in mouse at 10 mg/kg, po; assay type: ADME, organism-based; parameters: time infinity, dose 10 mg/kg, route oral; conditions: plasma; in short: as §4
[13] = Oral bioavailability in mouse at 10 mg/kg; assay type: ADME, organism-based; conditions: in vivo; in short: as §4
[14] = Solubility of the compound in phosphate buffer at pH 7.4; assay type: physicochemical
[15] = Solubility of the compound in aqueous solution at pH 2.1; assay type: physicochemical
[16] = Half life in mouse at 10 mg/kg, po; assay type: ADME, organism-based; parameters: dose 10 mg/kg, route oral; conditions: in vivo; in short: as §4
[17] = tested on: Mycobacterium tuberculosis; experiment: Antimycobacterial activity against Mycobacterium tuberculosis H37Rv infected in BALB/c mouse assessed as lung bacterial load at 2 mg/kg administered 3 weeks after infection via oral gavage for 28 days, five times per week measured per lung (reference value: 7.24 +/- 0.17 log10 CFU); assay type: functional; in short: as §1
[18] = tested on: Mycobacterium tuberculosis; experiment: Antimycobacterial activity against Mycobacterium tuberculosis H37Rv infected in BALB/c mouse assessed as lung bacterial load at 10 mg/kg administered 3 weeks after infection via oral gavage for 28 days, five times per week measured per lung (reference value: 7.24 +/- 0.17 log10 CFU); assay type: functional; in short: as §1
[19] = tested on: Mycobacterium tuberculosis; experiment: Antimycobacterial activity against Mycobacterium tuberculosis H37Rv infected in BALB/c mouse assessed as lung bacterial load at 50 mg/kg administered 3 weeks after infection via oral gavage for 28 days, five times per week measured per lung (reference value: 7.24 +/- 0.17 log10 CFU); assay type: functional; in short: as §1

Sequence of Cytochrome P450 2C19 (P33261 whole entry): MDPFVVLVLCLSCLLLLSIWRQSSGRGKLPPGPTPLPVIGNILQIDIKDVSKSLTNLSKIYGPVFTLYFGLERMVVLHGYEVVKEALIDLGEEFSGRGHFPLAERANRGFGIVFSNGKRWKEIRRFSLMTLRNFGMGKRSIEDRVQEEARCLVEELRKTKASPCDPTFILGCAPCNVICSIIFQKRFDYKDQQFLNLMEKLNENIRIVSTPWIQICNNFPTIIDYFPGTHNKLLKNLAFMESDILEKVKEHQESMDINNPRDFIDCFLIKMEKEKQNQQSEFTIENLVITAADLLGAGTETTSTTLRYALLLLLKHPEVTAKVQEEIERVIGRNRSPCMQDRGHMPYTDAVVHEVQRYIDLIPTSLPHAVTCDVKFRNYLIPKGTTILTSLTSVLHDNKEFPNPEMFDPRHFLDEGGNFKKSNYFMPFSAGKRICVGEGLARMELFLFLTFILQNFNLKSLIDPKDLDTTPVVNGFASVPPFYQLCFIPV
Sequence of Cytochrome P450 2C9 (P11712 whole entry): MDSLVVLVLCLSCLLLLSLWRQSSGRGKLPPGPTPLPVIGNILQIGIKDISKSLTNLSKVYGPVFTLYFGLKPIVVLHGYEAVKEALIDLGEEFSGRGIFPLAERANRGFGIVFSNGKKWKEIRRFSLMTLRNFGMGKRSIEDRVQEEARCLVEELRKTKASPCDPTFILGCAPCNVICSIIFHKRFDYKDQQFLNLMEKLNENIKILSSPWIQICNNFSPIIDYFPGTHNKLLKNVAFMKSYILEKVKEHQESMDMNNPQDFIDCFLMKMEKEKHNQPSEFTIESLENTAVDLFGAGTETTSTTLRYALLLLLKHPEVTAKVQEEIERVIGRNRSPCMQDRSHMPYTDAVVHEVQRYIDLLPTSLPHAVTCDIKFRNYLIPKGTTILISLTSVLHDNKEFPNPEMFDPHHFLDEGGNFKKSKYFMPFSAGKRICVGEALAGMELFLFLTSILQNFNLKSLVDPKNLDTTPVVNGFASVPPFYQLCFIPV
Sequence of Cytochrome P450 2D6 (P10635 whole entry): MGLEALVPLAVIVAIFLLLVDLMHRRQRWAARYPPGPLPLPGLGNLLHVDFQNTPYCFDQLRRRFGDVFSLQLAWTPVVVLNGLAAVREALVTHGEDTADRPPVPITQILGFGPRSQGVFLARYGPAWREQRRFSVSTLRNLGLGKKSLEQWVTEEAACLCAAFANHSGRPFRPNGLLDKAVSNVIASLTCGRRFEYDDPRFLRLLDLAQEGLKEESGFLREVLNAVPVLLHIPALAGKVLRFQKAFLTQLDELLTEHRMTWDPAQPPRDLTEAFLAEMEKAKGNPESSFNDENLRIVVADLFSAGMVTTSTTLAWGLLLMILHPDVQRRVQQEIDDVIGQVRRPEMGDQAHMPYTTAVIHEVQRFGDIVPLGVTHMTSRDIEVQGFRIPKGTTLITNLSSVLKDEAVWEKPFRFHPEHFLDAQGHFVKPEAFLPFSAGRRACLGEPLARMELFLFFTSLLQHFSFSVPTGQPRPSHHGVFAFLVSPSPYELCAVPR
Sequence of Cytochrome P450 3A4 (P08684 whole entry): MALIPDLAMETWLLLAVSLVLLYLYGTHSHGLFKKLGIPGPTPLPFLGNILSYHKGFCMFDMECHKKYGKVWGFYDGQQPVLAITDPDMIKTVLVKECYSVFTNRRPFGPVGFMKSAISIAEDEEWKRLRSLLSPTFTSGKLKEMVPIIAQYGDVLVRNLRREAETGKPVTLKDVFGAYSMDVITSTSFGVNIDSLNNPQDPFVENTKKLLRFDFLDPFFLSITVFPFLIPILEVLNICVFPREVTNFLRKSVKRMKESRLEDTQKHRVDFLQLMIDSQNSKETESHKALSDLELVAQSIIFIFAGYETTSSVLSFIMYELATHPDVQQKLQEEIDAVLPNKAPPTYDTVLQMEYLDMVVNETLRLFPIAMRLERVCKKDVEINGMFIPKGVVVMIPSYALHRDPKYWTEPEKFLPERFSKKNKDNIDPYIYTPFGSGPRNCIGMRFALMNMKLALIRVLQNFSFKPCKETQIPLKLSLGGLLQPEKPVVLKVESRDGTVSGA

| Structure (SMILES) | MIC80 [1] [nM] | MIC80 [2] [nM] | inhibition [4] | half-life [5] [min] | half-life [6] [min] | IC50 (Cytochrome P450 3A4) [µM] | IC50 (Cytochrome P450 2D6) [µM] | IC50 (Cytochrome P450 1A2) [µM] | IC50 (Cytochrome P450 2C9) [µM] | IC50 (Cytochrome P450 2C19) [µM] | half-life [7] [min] | clearance [8] [mL/min/kg] | Vd [9] [L/kg] | Cmax [10] [ng/mL] | Tmax [11] [h] | AUC(0-inf) [12] [ng·h/mL] | bioavailability [13] [%] | solubility [14] [µg/mL] | solubility [15] [µg/mL] | half-life [16] [min] | other results |
| --- | --- | --- | --- | --- | --- | --- | --- | --- | --- | --- | --- | --- | --- | --- | --- | --- | --- | --- | --- | --- | --- |
| NNC(=O)c1ccncc1 [ISONIAZID] | 449 (≈ 61.6 ng/mL) | 617 (≈ 84.6 ng/mL) | Dose-dependent effect | – | – | – | – | – | – | – | – | – | – | – | – | – | – | – | – | – | log10cfu [3]: 5.01 |
| CCc1nc2ccc(Cl)cn2c1C(=O)NCc1ccc(N2CCC(c3ccc(OC(F)(F)F)cc3)CC2)cc1 [TELACEBEC] | 4 (≈ 2.23 ng/mL) | 1.43 (≈ 0.797 ng/mL) | – | > 120 | > 120 | > 100 | > 100 | > 100 | > 100 | > 100 | 990 | 4 | 5.27 | 1490 | 2 | 44100 | 90.7 | 1.71 (≈ 3.07 µM) | 41.5 (≈ 74.5 µM) | 1400 | – |
| CCc1nc2cc(Cl)ccn2c1C(=O)NCc1ccc(N2CCN(c3ccc(F)cc3)CC2)cc1 | 5.7 (≈ 2.8 ng/mL) | 0.3 (≈ 0.148 ng/mL) | – | > 120 | 33.3 | > 40 | > 40 | > 40 | > 40 | > 40 | 369 | 1.9 | 0.877 | 4450 | 2 | 59600 | 69.9 | – | – | 564 | – |
| CCc1nc2cc(Cl)ccn2c1C(=O)NCc1ccc(N2CCC(c3ccc(OC(F)(F)F)cc3)CC2)cc1 | 4 (≈ 2.23 ng/mL) | 3.7 (≈ 2.06 ng/mL) | Dose-dependent effect | > 120 | > 120 | > 100 | > 100 | > 100 | 0.14 | 0.29 | 3740 | 3.15 | 14.3 | 1990 | 2 | 27300 | 80.2 | 1.32 (≈ 2.37 µM) | 55.8 (≈ 100 µM) | 1280 | log10cfu [17]: 6.23; log10cfu [18]: 5.72; log10cfu [19]: 5.65 |
| CCc1nc2ccc(Cl)cn2c1C(=O)NCc1ccc(N2CCC(c3ccc(F)cc3)CC2)cc1 | < 0.5 | 0.36 (≈ 0.177 ng/mL) | – | 62.6 | 20.3 | > 40 | > 40 | > 40 | > 40 | > 40 | – | – | – | – | – | – | – | 3.99 (≈ 8.13 µM) | 38.5 (≈ 78.5 µM) | – | – |
